ChEMBL document CHEMBL1828575, “Design, synthesis and antiproliferative activities of biarylolefins based on polyhydroxylated and carbohydrate scaffolds” (Eur J Med Chem, 2011)
Calls of active or inactive are those of the source. The rule behind the calls is not given here.

Legend:
[1] = Inhibition of sheep brain tubulin polymerization; set-up: species or system Ovis aries
Ovis aries = species on record: Ovis aries; test: Inhibition of sheep brain tubulin polymerization at 10 uM
How it was run: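 Microtubule protein from sheep brain, purified by two assembly/disassembly cycles (37 °C/0 °C), in 100 mM MES pH 6.6, 1 mM EGTA, 0.5 mM MgCl₂. Compounds in DMSO were tested at a single concentration, with incubation at 37 °C for 10 min and then 0 °C for 5 min before measuring assembly rate, following a modified Guénard protocol.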

With `COc1ccc(C(=O)c2cc(OC)c(OC)c(OC)c2)cc1O` [PHENSTATIN] the IC50 [1] was 7.9 µM and the “tubulin polymerization inhibition call (active/not active)” value (Ovis aries) was “Active”.
